Laboratory results as given in ChEMBL document CHEMBL5696442, “Discovery of type II inhibitors of TGFβ-activated kinase 1 (TAK1) and mitogen-activated protein kinase kinase kinase kinase 2 (MAP4K2)” (J Med Chem, 2015).

How the values were obtained:
[1] = target: Proto-oncogene tyrosine-protein kinase Src (Homo sapiens, UniProt P12931); experiment: Inhibition of SRC Lys1 labeling site in human Huh-7 cell lysate at 1 uM by KiNativ Profiling analysis relative to control; format: subcellular
[2] = target: T1, Serine/threonine-protein kinase Nek9 (Homo sapiens) (UniProt Q8TD19); experiment: Inhibition of NEK9 Lys2 labeling site in human A-375 cells at 0.05 uM by KiNativ Profiling analysis relative to control; format: cell-based
T1 sequence (whole entry): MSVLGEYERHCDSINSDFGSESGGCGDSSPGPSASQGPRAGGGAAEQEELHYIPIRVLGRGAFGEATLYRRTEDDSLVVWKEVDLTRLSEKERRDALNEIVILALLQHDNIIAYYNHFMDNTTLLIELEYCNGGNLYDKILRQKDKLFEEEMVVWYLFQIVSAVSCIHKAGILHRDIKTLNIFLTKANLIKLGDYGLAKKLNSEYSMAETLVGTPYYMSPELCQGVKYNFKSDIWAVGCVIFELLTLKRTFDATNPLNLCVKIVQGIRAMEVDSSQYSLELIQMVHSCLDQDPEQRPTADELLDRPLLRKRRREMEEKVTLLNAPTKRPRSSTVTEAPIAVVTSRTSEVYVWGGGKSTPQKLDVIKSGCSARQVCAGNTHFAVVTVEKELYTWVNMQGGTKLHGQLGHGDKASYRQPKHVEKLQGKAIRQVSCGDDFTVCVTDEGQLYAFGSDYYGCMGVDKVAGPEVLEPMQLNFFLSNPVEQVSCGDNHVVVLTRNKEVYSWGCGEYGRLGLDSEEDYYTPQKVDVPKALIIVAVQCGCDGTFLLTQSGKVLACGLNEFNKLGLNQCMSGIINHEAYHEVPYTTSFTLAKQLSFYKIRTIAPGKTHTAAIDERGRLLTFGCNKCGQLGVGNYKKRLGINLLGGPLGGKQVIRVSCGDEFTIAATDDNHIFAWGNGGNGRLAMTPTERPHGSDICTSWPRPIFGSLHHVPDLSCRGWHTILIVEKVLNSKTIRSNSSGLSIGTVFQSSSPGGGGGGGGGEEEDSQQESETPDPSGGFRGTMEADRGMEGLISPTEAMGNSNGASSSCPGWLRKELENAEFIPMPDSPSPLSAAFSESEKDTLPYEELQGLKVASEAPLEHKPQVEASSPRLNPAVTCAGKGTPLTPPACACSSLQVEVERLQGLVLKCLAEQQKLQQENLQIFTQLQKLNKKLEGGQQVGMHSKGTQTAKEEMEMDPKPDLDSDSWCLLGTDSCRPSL

[3] = target: Calcium/calmodulin-dependent protein kinase type 1 (Homo sapiens) (UniProt Q14012); experiment: Inhibition of CaMK1a Lys1 labeling site in human A-375 cells at 0.5 uM by KiNativ Profiling analysis relative to control; format: cell-based
Procedure, shortened: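 Intact A375 melanoma cells were treated with compound at 5 or 0.5 μM, then lysed. Lysate kinases were labeled with a lysine-reactive ATP or ADP-biotin probe (KiNativ). Inhibition is read as protection of each kinase labeling site from probe labeling.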

[4] = target: Serine/threonine-protein kinase Nek7 (Homo sapiens) (UniProt Q8TDX7); experiment: Inhibition of NEK7 Lys1 labeling site in human A-375 cells at 5 uM by KiNativ Profiling analysis relative to control; format: cell-based
[5] = target: T2, Serine/threonine-protein kinase 3 (Homo sapiens) (UniProt Q13188); experiment: Inhibition of MST2 Lys2 labeling site harbouring DIKAGNILLNTEGHAK in human A-375 cells at 0.5 uM by KiNativ Profiling analysis relative to control; format: cell-based
T2 sequence (whole entry): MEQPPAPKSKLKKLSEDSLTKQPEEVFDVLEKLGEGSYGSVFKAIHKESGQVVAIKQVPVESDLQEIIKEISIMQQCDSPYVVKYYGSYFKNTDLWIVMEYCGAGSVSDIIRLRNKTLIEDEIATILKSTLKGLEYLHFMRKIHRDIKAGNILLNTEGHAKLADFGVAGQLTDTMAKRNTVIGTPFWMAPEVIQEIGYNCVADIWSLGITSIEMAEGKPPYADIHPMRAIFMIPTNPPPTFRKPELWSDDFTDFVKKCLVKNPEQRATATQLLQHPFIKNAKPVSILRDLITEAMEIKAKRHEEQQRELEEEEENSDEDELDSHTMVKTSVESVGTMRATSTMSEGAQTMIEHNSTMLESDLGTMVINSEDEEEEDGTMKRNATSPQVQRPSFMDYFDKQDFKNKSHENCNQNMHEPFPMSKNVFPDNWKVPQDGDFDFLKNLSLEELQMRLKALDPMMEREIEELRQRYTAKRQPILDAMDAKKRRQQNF

[6] = target: Mitogen-activated protein kinase kinase kinase 1 (Homo sapiens) (UniProt Q13233); experiment: Inhibition of MAP3K1 Lys2 labeling site in human A-375 cells at 0.5 uM by KiNativ Profiling analysis relative to control; format: cell-based
[7] = target: T3, Kinase suppressor of Ras 1 (Homo sapiens) (UniProt Q8IVT5); experiment: Inhibition of KSR1 ACT labeling site harbouring SKNVFYDNGK in human A-375 cells at 0.5 uM by KiNativ Profiling analysis relative to control; format: cell-based
T3 sequence (whole entry): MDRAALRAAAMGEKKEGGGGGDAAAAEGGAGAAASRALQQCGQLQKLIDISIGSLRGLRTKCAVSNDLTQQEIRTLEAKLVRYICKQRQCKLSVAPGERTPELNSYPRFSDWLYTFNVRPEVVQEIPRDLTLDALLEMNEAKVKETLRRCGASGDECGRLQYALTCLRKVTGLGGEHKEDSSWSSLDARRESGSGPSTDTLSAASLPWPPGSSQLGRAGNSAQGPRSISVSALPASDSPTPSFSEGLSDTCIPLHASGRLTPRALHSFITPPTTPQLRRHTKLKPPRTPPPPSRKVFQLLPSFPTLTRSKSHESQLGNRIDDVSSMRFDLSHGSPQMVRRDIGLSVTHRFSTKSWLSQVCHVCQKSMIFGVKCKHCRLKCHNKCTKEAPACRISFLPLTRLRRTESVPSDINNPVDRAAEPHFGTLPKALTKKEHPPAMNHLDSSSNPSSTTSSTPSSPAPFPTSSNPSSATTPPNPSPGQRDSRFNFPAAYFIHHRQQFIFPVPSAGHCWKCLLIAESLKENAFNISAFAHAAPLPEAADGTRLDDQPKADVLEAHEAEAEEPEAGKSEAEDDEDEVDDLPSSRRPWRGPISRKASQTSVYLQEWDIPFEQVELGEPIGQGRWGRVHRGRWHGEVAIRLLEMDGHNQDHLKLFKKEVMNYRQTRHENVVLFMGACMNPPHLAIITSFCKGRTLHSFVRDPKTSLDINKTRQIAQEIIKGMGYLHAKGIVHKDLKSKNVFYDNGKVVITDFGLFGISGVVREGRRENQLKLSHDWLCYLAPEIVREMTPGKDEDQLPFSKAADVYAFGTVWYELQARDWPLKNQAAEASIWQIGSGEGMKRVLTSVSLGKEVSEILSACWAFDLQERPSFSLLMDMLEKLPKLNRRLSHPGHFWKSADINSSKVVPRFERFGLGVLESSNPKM

Calcium/calmodulin-dependent protein kinase type 1 (Homo sapiens), sequence (Q14012 whole entry, looked up): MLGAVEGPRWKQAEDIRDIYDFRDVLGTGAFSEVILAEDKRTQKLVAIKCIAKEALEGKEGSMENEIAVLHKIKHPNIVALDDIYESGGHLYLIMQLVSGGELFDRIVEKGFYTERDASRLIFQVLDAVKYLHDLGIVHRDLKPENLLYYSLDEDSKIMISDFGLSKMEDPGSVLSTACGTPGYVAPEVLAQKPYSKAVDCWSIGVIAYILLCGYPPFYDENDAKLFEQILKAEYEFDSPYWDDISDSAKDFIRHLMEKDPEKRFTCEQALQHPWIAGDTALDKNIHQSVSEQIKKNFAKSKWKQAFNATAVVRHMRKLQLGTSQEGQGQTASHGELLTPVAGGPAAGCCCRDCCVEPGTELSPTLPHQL
Mitogen-activated protein kinase kinase kinase 1 (Homo sapiens), sequence (Q13233 whole entry): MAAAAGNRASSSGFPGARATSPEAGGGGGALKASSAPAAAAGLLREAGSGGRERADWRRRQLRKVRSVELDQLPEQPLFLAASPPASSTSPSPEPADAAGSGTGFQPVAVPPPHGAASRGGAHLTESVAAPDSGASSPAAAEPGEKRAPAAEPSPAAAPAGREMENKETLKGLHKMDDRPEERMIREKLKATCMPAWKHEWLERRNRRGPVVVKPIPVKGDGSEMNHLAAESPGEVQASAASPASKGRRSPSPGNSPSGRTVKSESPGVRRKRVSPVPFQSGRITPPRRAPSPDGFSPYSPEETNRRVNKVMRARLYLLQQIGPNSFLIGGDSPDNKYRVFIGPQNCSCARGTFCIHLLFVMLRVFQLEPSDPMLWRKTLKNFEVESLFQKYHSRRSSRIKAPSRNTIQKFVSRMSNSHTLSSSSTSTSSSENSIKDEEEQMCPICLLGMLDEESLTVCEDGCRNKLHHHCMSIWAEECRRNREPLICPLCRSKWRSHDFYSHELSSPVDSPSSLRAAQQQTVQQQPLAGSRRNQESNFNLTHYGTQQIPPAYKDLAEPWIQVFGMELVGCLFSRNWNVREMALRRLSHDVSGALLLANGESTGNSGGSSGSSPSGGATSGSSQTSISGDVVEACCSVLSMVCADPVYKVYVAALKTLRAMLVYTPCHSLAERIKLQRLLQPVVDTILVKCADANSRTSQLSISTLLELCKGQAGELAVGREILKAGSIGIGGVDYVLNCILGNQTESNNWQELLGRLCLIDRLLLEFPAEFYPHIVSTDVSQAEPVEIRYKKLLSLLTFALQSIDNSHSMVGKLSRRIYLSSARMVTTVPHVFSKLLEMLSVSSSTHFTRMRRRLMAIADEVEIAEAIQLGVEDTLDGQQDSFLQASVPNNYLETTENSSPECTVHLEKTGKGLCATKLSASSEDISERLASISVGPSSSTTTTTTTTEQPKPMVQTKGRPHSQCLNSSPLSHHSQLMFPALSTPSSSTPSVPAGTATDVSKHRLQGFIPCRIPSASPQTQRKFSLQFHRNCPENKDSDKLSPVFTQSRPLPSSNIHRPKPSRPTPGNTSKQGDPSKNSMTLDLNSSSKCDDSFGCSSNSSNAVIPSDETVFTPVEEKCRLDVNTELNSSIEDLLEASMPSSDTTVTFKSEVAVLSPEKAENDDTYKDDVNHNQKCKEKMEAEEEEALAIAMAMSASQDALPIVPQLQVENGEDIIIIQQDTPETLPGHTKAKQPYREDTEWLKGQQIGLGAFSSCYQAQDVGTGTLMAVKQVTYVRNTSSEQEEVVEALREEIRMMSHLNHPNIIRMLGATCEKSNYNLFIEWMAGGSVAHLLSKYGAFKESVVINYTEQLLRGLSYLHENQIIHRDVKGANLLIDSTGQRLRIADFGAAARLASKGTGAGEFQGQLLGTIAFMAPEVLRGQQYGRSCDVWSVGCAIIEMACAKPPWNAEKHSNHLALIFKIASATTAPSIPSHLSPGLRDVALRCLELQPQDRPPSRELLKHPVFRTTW
Proto-oncogene tyrosine-protein kinase Src, sequence (P12931 2-536 limits assumed): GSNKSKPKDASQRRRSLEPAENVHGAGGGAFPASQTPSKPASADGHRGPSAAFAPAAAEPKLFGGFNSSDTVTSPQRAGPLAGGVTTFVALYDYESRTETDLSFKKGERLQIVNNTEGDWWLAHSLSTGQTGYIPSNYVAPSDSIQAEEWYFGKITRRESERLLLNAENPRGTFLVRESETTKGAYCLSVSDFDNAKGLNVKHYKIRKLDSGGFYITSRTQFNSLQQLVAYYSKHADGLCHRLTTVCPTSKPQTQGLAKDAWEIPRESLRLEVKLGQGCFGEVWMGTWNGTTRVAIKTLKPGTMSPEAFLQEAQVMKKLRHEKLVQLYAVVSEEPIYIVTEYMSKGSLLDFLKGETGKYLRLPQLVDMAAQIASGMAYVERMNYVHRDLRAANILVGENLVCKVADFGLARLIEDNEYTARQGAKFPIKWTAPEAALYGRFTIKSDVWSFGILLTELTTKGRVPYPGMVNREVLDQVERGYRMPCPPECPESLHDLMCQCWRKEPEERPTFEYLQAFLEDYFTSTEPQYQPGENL
Serine/threonine-protein kinase Nek7 (Homo sapiens), sequence (Q8TDX7 whole entry, looked up): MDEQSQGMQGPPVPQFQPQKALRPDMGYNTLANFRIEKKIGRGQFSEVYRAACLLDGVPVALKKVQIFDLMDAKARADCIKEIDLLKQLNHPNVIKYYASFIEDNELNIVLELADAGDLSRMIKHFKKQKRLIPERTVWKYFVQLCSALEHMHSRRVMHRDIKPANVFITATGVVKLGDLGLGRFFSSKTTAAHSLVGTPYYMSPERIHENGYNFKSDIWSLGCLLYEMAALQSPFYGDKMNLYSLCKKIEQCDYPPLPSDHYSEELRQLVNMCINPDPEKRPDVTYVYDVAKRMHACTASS

| SMILES | inhibition [1] | inhibition [2] | inhibition [3] | inhibition [4] | inhibition [5] | inhibition [6] | inhibition [7] |
| --- | --- | --- | --- | --- | --- | --- | --- |
| CNc1cc(Oc2cc(C(=O)Nc3cc(-n4cnc(C)c4)cc(C(F)(F)F)c3)ccc2C)ncn1 | -2.8% |  |  |  |  |  |  |
| CCN1CCN(Cc2ccc(NC(=O)c3ccc(C)c(Oc4ccnc5[nH]ccc45)c3)cc2C(F)(F)F)CC1 |  | 4.2% | 67% | 0.3% | -3.5% | 39.7% | 8.5% |
| CCN1CCN(Cc2ccc(NC(=O)c3ccc(C)c(/C=C/c4cnc5[nH]ccc5c4OC)c3)cc2C(F)(F)F)CC1 |  | 2% | 37% | -1.8% | -9.8% | 43.9% | 16.8% |
| CNc1cc(Oc2cc(C(=O)Nc3cc(N4CCN(C)CC4)cc(C(F)(F)F)c3)ccc2C)ncn1 | 18.1% |  |  |  |  |  |  |
